Experimental data taken from ChEMBL document CHEMBL1833825, “3-Aryl-2-[1H-benzotriazol-1-yl]acrylonitriles: a novel class of potent tubulin inhibitors” (Eur J Med Chem, 2011).
Active and inactive are the calls of the source. The calls are words filed in the database; no cut-off is given here.

Experiments:
[1] = Cytotoxicity against human MT4 cells infected with HTLV-1 after 96 hrs by MTT assay; assay type: cell-based
Outline: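 Mock-infected MT-4 cells (CD4+ T-cells carrying integrated HTLV-1 genome) were seeded at 1×10^5 cells/mL in RPMI-1640 with 10% FCS and penicillin/streptomycin. They were given serial compound dilutions for 96 h at 37 °C, 5% CO2, and viability was read by MTT. The value is the concentration reducing viability by 50%. Mean of two experiments; duplicate variation <15%.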

[2] = test system: CCRF-CEM; assay: Antiproliferative activity against human CCRF-CEM cells after 96 hrs by MTT assay; assay type: functional; conditions: read-out: CC50
Outline: (§1)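 Hematological lines (CCRF-CEM, CCRF-SB, WIL-2NS) were seeded exponentially growing at 1×10^5 cells/mL in RPMI-1640 with 10% FCS, penicillin G and streptomycin. They were exposed to serial dilutions (from 100 mM DMSO stocks) for 96 h at 37 °C, 5% CO2, then read by MTT. The value is the concentration giving 50% proliferation reduction, with controls allowed ≥3 rounds of multiplication. Mean of two experiments; duplicate variation <15%.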

[3] = test system: WIL2-NS; assay: Antiproliferative activity against human WIL2-NS cells after 96 hrs by MTT assay; assay type: functional; outline: as §1
[4] = test system: CCRF-SB; assay: Antiproliferative activity against human CCRF-SB cells after 96 hrs by MTT assay; assay type: functional; outline: as §1
[5] = test system: K562; assay: Cell cycle arrest in human K562 cells assessed as accumulation at G2/M phase at total growth inhibitory compound concentration 24 hrs using propidium iodide staining by FACS analysis (reference value: 18%); assay type: functional; set-up: scale not given: the % may be the effect or the level left
[6] = test system: K562; assay: Cell cycle arrest in human K562 cells assessed as accumulation at S phase at total growth inhibitory compound concentration 24 hrs using propidium iodide staining by FACS analysis (reference value: 47%); assay type: functional; set-up: scale not given: the % may be the effect or the level left
[7] = test system: K562; assay: Cell cycle arrest in human K562 cells assessed as accumulation at G0/G1 phase at total growth inhibitory compound concentration 24 hrs using propidium iodide staining by FACS analysis (reference value: 35%); assay type: functional; set-up: scale not given: the % may be the effect or the level left
[8] = test system: DU-145; assay: Antiproliferative activity against human DU145 cells after 96 hrs by MTT assay; assay type: functional; conditions: DU-145, 96 h, read-out: CC50
Outline: (§2)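 Solid-tumor lines (SK-MEL-28, MCF-7, SK-MES-1, HepG-2, DU-145) were seeded at 1×10^5 cells/mL in their specific media with 10% FCS plus antibiotics. Serial dilutions of compounds (100 mM DMSO stocks diluted in medium) were applied for 96 h at 37 °C, 5% CO2, with MTT readout. 50% proliferation-inhibition concentration; untreated controls underwent ≥3 multiplication rounds; mean of two experiments, duplicate variation <15%.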

[9] = test system: HepG2; assay: Antiproliferative activity against human HepG2 cells after 96 hrs by MTT assay; assay type: functional; conditions: HepG2, 96 h; outline: as §2
[10] = test system: MCF7; assay: Antiproliferative activity against human MCF7 cells after 96 hrs by MTT assay; assay type: functional; conditions: MCF7, 96 h; outline: as §2
[11] = test system: SK-MES-1; assay: Antiproliferative activity against human SKMES1 cells after 96 hrs by MTT assay; assay type: functional; conditions: SK-MES-1, 96 h; outline: as §2
[12] = test system: SK-MEL-28; assay: Antiproliferative activity against human SK-MEL-28 cells after 96 hrs by MTT assay; assay type: functional; conditions: SK-MEL-28, 96 h; outline: as §2
[13] = Displacement of [3H]paclitaxel from biotin-labeled tubulin after 2 hrs by competitive scintillation proximity assay
[14] = Displacement of [3H]colchicine from biotin-labeled tubulin after 2 hrs by competitive scintillation proximity assay
Outline: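 Scintillation proximity format: biotinylated tubulin, reconstituted per manufacturer, was incubated with [3H]colchicine and diluted compound in binding buffer at 37 °C for 2 h. Streptavidin-coated yttrium SPA beads were then added and bound radioactivity counted. IC50 came from nonlinear regression.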

Cc1cc2nnn(/C(C#N)=C/c3ccc4c(c3)OCO4)c2cc1C showed a CC50 at 96 h [1] of 1.3 µM.
In the case of COc1ccc(/C=C(\C#N)n2nnc3ccc(C(F)(F)F)cc32)cc1, the CC50 at 96 h [1] is reported as 200 µM.
Compound N#C/C(=C\c1ccccc1)n1nnc2ccccc21 has a CC50 at 96 h [1] of 4 µM.
Compound N#C/C(=C\c1ccco1)n1nc2ccccc2n1 has a CC50 at 96 h [1] of 375 µM.
For N#C/C(=C\c1ccc2c(c1)OCO2)n1nnc2ccc(C(F)(F)F)cc21, the CC50 at 96 h [1] was 52 µM.
Cc1ccc(/C=C(\C#N)n2nc3ccccc3n2)cc1 gave a CC50 at 96 h [1] of 20 µM.
N#C/C(=C\c1cccc([N+](=O)[O-])c1)n1nnc2ccccc21 showed a CC50 at 96 h [1] of 0.4 µM.
Compound N#C/C(=C\c1ccc(F)cc1)n1nc2ccccc2n1 has a CC50 at 96 h [1] of 32 µM.
For N#C/C(=C\c1ccccc1)n1nc2ccccc2n1, the CC50 at 96 h [1] was 12 µM.
For N#C/C(=C\c1ccc(Br)cc1)n1nnc2ccccc21, the CC50 at 96 h [1] was 0.4 µM, the IC50 (50% antiproliferative concentration) [2] was 0.4 µM and the CC50 [3] was 0.6 µM. It also gave a CC50 [4] of 0.3 µM, an Activity [5] of 35.34% and an Activity [6] of 22.41%. The Activity [7] was 42.25%, the IC50 (50% proliferation-inhibition concentration) [8] was 1.7 µM and the CC50 [9] was 2.1 µM. The CC50 [10] was 0.7 µM, the CC50 [11] was 2.4 µM and the CC50 [12] was 1.1 µM.
In the case of Cc1ccc(/C=C(\C#N)n2nnc3cc(Cl)c(Cl)cc32)cc1, the CC50 at 96 h [1] is reported as 1.7 µM, the IC50 (50% antiproliferative concentration) [2] is reported as 2.8 µM and the CC50 [3] is reported as 7 µM. The CC50 [4] was 2.8 µM, the Activity [5] was 67% and the Activity [6] was 15.5%. For the same compound, the Activity [7] was 18.5%, the IC50 (50% proliferation-inhibition concentration) [8] was 17 µM and the CC50 [9] was 21 µM. It also gave a CC50 [10] of 27 µM, a CC50 [11] of 27 µM and a CC50 [12] of 20 µM.
In the case of N#C/C(=C\c1ccc(C(=O)O)cc1)n1nnc2ccccc21, the CC50 at 96 h [1] is reported as 17 µM.
With COc1ccc(/C=C(\C#N)n2nnc3ccccc32)cc1 the CC50 at 96 h [1] was 0.05 µM, the IC50 (50% antiproliferative concentration) [2] was 0.2 µM and the CC50 [3] was 0.1 µM. It also gave a CC50 [4] of 0.09 µM, an Activity [5] of 70.5% and an Activity [6] of 24%. It also gave an Activity [7] of 5.5%, an IC50 (50% proliferation-inhibition concentration) [8] of 0.6 µM and a CC50 [9] of 0.8 µM. It also gave a CC50 [10] of 0.1 µM, a CC50 [11] of 0.6 µM and a CC50 [12] of 0.2 µM.
COc1cc([C@@H]2c3cc4c(cc3[C@@H](O[C@@H]3O[C@@H]5CO[C@@H](C)O[C@H]5[C@H](O)[C@H]3O)[C@H]3COC(=O)[C@H]23)OCO4)cc(OC)c1O [ETOPOSIDE] showed a CC50 at 96 h [1] of 0.09 µM, a CC50 [3] of 0.2 µM and a CC50 [4] of 0.1 µM. The CC50 [9] was 0.7 µM, the CC50 [10] was 1 µM and the CC50 [11] was 0.3 µM. The CC50 [12] was 1.2 µM.
N#C/C(=C\c1ccc(Cl)cc1Cl)n1nnc2ccccc21 showed a CC50 at 96 h [1] of 6 µM.
Sc1ncnc2nc[nH]c12 [MERCAPTOPURINE ANHYDROUS] gave a CC50 at 96 h [1] of 0.1 µM, a CC50 [3] of 3 µM and a CC50 [4] of 1.1 µM. The CC50 [9] was 8 µM, the CC50 [10] was 3.2 µM and the CC50 [11] was 58 µM. The CC50 [12] was 15 µM.
COc1ccccc1/C=C(\C#N)n1nnc2ccccc21 showed a CC50 at 96 h [1] of 8.3 µM.
With COc1cccc(/C=C(\C#N)n2nnc3ccccc32)c1 the CC50 at 96 h [1] was 4.7 µM.
N#C/C(=C\c1cccs1)n1nc2ccccc2n1 gave a CC50 at 96 h [1] of 132 µM.
For N#C/C(=C\c1ccc([N+](=O)[O-])cc1)n1nc2ccccc2n1, the CC50 at 96 h [1] was 0.4 µM.
With N#C/C(=C\c1ccc2c(c1)OCO2)n1nnc2ccccc21 the CC50 at 96 h [1] was 0.1 µM, the IC50 (50% antiproliferative concentration) [2] was 0.9 µM and the CC50 [3] was 0.6 µM. The CC50 [4] was 0.6 µM, the inhibition [13] was “inactive” and the IC50 [14] was 0.85 µM. For the same compound, the Activity [5] was 66.34%, the Activity [6] was 22.67% and the Activity [7] was 10.9%. It also gave an IC50 (50% proliferation-inhibition concentration) [8] of 3.4 µM, a CC50 [9] of 3.1 µM and a CC50 [10] of 1.3 µM. For the same compound, the CC50 [11] was 3.3 µM and the CC50 [12] was 3.3 µM.
COc1ccc(/C=C(\C#N)n2nc3ccccc3n2)cc1OC gave a CC50 at 96 h [1] of 360 µM.
N#C/C(=C\c1ccc(C(=O)O)cc1)n1nc2ccccc2n1 gave a CC50 at 96 h [1] of 16 µM.
N#C/C(=C\c1ccc(Cl)cc1)n1nnc2ccccc21 gave a CC50 at 96 h [1] of 0.4 µM.
In the case of N#C/C(=C\c1ccc(Cl)cc1)n1nc2ccccc2n1, the CC50 at 96 h [1] is reported as 16 µM.
Cc1cc2nnn(/C(C#N)=C/c3ccc(Cl)cc3)c2cc1C showed a CC50 at 96 h [1] of 24 µM.
With COc1cc(/C=C(\C#N)n2nnc3ccccc32)cc(OC)c1OC the CC50 at 96 h [1] was 2.5 µM.
Cc1ccc(/C=C(\C#N)n2nnc3ccccc32)cc1 gave a CC50 at 96 h [1] of 0.5 µM, an IC50 (50% antiproliferative concentration) [2] of 0.2 µM and a CC50 [3] of 0.2 µM. For the same compound, the CC50 [4] was 0.07 µM, the IC50 (50% proliferation-inhibition concentration) [8] was 0.5 µM and the CC50 [9] was 2.2 µM. It also gave a CC50 [10] of 0.7 µM, a CC50 [11] of 1.7 µM and a CC50 [12] of 0.3 µM.
Compound N#C/C(=C\c1ccccc1I)n1nnc2ccccc21 has a CC50 at 96 h [1] of 25 µM.
N#C/C(=C\c1ccc(Br)cc1)n1nnc2cc(Cl)c(Cl)cc21 showed a CC50 at 96 h [1] of 5.4 µM, an IC50 (50% antiproliferative concentration) [2] of 5.3 µM and a CC50 [3] of 18 µM. The CC50 [4] was 12 µM, the IC50 (50% proliferation-inhibition concentration) [8] was 7 µM and the CC50 [9] was 12 µM. It also gave a CC50 [10] of 8.4 µM, a CC50 [11] of 10 µM and a CC50 [12] of 10 µM.
Compound N#C/C(=C\c1ccccc1[N+](=O)[O-])n1nnc2ccccc21 has a CC50 at 96 h [1] of 31 µM.
With COc1ccc(/C=C(\C#N)n2nnc3cc(Cl)c(Cl)cc32)cc1 the CC50 at 96 h [1] was 14 µM, the IC50 (50% antiproliferative concentration) [2] was > 100 µM and the CC50 [3] was > 100 µM. For the same compound, the CC50 [4] was > 100 µM, the IC50 (50% proliferation-inhibition concentration) [8] was > 100 µM and the CC50 [9] was > 100 µM. For the same compound, the CC50 [10] was > 100 µM, the CC50 [11] was > 100 µM and the CC50 [12] was > 100 µM.
Work on COc1ccc(/C=C(\C#N)n2nnc3ccccc32)cc1OC yielded a CC50 at 96 h [1] of 7.5 µM.
Cc1cc2nnn(/C(C#N)=C/c3cccc([N+](=O)[O-])c3)c2cc1C gave a CC50 at 96 h [1] of 0.5 µM.
With N#C/C(=C\c1cccc([N+](=O)[O-])c1)n1nnc2cc(C(F)(F)F)ccc21 the CC50 at 96 h [1] was 0.7 µM.
